# In the library only some 2.2% were active in any assay of this set; here they are far more common.
# Env fusion inh = HIV envelope-mediated fusion inhibition; HeLa-JRFL Env/CEM21 cell fusion, luciferase; inhibition, % at 12.3 µM; 360,000 tested, 1.1% active;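 active = mean replicate inhibition score of at least 50 and every replicate individually at or above 50; inconclusive = only one of the two criteria met; inactive = mean below 50 and not all replicates reaching 50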
# PDI turbidity = blocks human protein disulfide isomerase activity; 350,000 tested, 0.052% active; inhibition, % at 10 µM; PDI insulin aggregation turbidity, A650, 90 min; AID 588391; P07237;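 active = mean inhibition across replicates of 30% or more, whatever share of single replicates reach that level; inconclusive = mean inhibition below 30% while every single replicate reaches 30%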
# Target sequence (P07237 whole entry, looked up): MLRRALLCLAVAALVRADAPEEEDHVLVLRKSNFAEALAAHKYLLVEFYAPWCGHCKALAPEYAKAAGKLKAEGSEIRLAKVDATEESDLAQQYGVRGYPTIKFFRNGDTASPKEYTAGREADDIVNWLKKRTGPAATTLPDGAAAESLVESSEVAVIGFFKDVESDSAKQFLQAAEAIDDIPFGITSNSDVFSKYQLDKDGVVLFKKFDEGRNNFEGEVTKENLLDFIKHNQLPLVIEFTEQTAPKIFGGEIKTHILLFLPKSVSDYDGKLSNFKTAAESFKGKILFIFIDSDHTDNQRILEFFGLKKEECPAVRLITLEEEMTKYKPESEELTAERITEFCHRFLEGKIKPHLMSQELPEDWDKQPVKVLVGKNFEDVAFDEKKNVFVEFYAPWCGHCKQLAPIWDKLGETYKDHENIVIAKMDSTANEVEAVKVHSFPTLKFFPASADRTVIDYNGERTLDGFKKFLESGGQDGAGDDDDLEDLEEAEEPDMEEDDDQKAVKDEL
# FN deposition inh = fibronectin deposition inhibition. AH1F fibroblasts, Alexa488-fibronectin deposition fluorescence, overnight. inhibition, % at 12.6 µM. 350,000 tested, 0.086% active. AID 743247;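 active = mean inhibition across replicates of 30% or more, regardless of how many single replicates reach that level; inconclusive = mean under 30% yet at least half of replicates reach 30%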
#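 Assay system: AH1F fibroblasts / Quantity: 10000 cells per well / Medium: DMEM plus 2% serum, read in PBS / Reagent: labelled fibronectin 24 nM / Dosing: single dose, pinned / Times: 1 h cell attachment, overnight exposure to compound and label / Signal: fluorescence, ex 485 nm, em 525 nm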
# ERp5 block = blocks human ERp5 reductase activity on insulin; Q15084; ERp5 insulin aggregation, absorbance 650 nm, 90 min; inhibition, % at 9.99 µM; 350,000 tested, 0.05% active; AID 651711;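 active = mean replicate inhibition above about 25%, with every replicate also reaching it, limit read from the data, passing the limit was not always enough; inconclusive = only one of those two criteria met; inactive = neither criterion met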
# PvdQ acylase = P. aeruginosa PvdQ acylase inhibition; purified PvdQ acylase, fluorescence plate reader; 340,000 tested, 0.063% active; inhibition, % at 10 µM; in the data active = inhibition above about 30%, passing the limit was not always enough; inconclusive = no clear call, values can overlap the other calls
# rRNA inh HTS = inhibits bacterial ribosomal RNA function over humanized ribosomes | E. coli WT GFP vs humanized-ribosome RFP mutants, fluorescence, 24 h; stronger effect = lower value; DMSO median 0, no signal -100 | GFP signal change (wild-type ribosome), % (test concentration not listed) | 350,000 tested, 1.6% active | AID 720706;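 active = significant combined selectivity score with lowered wild-type GFP, culture density cut under 30%, mutant RFP and density less affected; inactive = any of these conditions unmet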
# Hits are given with their value; n = inactive; u = inconclusive; x = not tested or not shown; [ ] = remark or other dose.
SMILES,Env fusion inh,PDI turbidity,FN deposition inh,ERp5 block,PvdQ acylase,rRNA inh HTS
COc1ccc(CC(N)c2csc(NC(=O)Nc3ccccc3Cc3ccccc3)n2)cc1 (stereo unspecified),98,n,n,n,x,n
O=C(Nc1nncs1)C1c2ccccc2Oc2ccccc21,59.3,n,n,x,n,x
CCCCN(C(C)=O)C1CC(=O)N(c2ccc(OCCC)cc2)C1=O (stereo unspecified),u,n,n,n,n,n
CCOC(=O)C1CCCN(Cc2ccc(-c3ccccc3)cc2)C1 (stereo unspecified),n,n,n,n,n,-25.4
CCOC(=O)C1=C(C)N(C[C@@H]2CC[C@@H](Cc3ccc4cc(OC)ccc4c3)O2)C(=O)NC1c1ccc(OC)cc1 (stereo partly specified),u,n,x,n,n,n
COc1cccc(S(=O)(=O)N2CCCCN3[C@H](CO)[C@H](c4ccc(C#CC(C)C)cc4)[C@H]3C2)c1,x,x,x,n,x,n
COC(=O)c1ccccc1NC(=O)c1ccc2c(c1)CC(C)O2 (stereo unspecified),n,n,n,n,n,-29
NS(=O)(=O)c1cccc(NC(=O)CSc2nnc(-c3ccccc3F)n2C2CC2)c1,n,n,n,n,n,-29
C[C@@H]1CN([C@@H](C)CO)C(=O)c2cccc(NS(=O)(=O)c3ccccc3)c2O[C@@H]1CN(C)Cc1ccc(Cl)c(Cl)c1,73[16.7 µM],x,x,n,x,n
COC(=O)c1ccc(NC(=S)N2CCCC2)cc1,n,n,n,n,41.6,n
O=C(Nc1cc(F)ccc1F)N1CCCCN2[C@@H](CO)[C@H](c3ccc(-c4cccnc4)cc3)[C@@H]2C1,x,x,x,x,x,-24
COc1ccccc1-n1c(C)c(C(C)=O)c2cc(O)ccc21,n,n,n,n,n,n
Cc1c(C(=O)OCC(=O)N(C)c2ccccc2)oc2ccccc12,n,n,n,n,n,-28.1
C[C@@H]1CN([C@@H](C)CO)C(=O)Cc2cc(NS(=O)(=O)c3ccc(F)cc3)ccc2O[C@@H]1CN(C)Cc1ccc(Cl)c(Cl)c1,n,x,x,x,x,n
NS(=O)(=O)c1ccc(N=Nc2ccc(O)c3ncccc23)cc1,61,n,n,n,n,n
COc1ccccc1S(=O)(=O)N[C@@H]1C=C[C@H](CC(=O)N2CCN(C)CC2)O[C@H]1CO,n,x,x,n,x,n
Cc1cccc2sc(NNC(=O)c3ccc(S(=O)(=O)N4CCCC(C)C4)cc3)nc12 (stereo unspecified),x,x,n,n,n,n
C[C@@H]1CCCCO[C@H](CN(C)Cc2ccc(C(F)(F)F)cc2)[C@H](C)CN([C@@H](C)CO)C(=O)c2cc(NC(=O)Nc3ccc4c(c3)OCO4)ccc2O1,n,x,x,n,x,n
CCOC(=O)C1CCCN(C(=O)c2ccc3nc(-c4cccc(OC)c4)oc3c2)C1 (stereo unspecified),n,n,n,n,n,-35.4
O=C(NC1CCCCCCC1)C1CCN(c2nc3ccccc3o2)CC1,75.2,n,x,x,n,x
CC(=O)c1sc(Nc2ccccc2)nc1C,n,x,n,n,x,n
CCOC(=O)N1CCC(N(CCOC)C(=S)Nc2cccc(SC)c2)CC1,n,n,n,n,n,-23
Cc1ccc(S(=O)(=O)NC(=O)C2(C)CCN2C(=O)Cc2ccc(-c3ccccc3)cc2)cc1 (stereo unspecified),n,n,n,n,x,-34
Cc1ccc(CNc2nc(C)nc3sc4c(c23)CCC4)cc1,73.6,n,n,x,n,x
COc1ccc2c(c1)OC[C@H]1[C@H]2N2C(=O)CN(Cc3ccc(Cl)cc3)C(=O)[C@@]2(C)[C@H]1c1ccccc1,73,n,n,n,n,n
C[C@@H]1CN([C@@H](C)CO)S(=O)(=O)c2ccc(C#CC3CCCC3)cc2O[C@@H]1CN(C)C(=O)c1cccc(F)c1,n,x,x,x,x,n
O=S(=O)(c1ccccc1)N1CCN(Cc2cccc(OCCO)c2)CC1,n,x,x,n,x,x
C[C@@H]1CN([C@H](C)CO)C(=O)c2cccc(NC(=O)c3cnccn3)c2O[C@H]1CN(C)C,x,x,x,n,x,n
O=S1(=O)CCOC[C@H](c2ccccc2)N1Cc1cccc(Cl)c1,n,n,n,n,43.3,n

# Compound activity from PubChem BioAssay.
